Laboratory results: ChEMBL document CHEMBL4414545, “Beta-Glucuronidase Catalyzes Deconjugation and Activation of Curcumin-Glucuronide in Bone” (J Nat Prod, 2019)
Calls of active or inactive are those of the source. No cut-off for these calls is given here.

What was measured:
[1] = target: T1, Beta-glucuronidase (Mus musculus, UniProt P12265); test: Prodrug conversion in C57BL/6J mouse bone marrow assessed as beta-glucuronidase mediated stabilization of aglycone curcumin at 0.5 uM administered via oral gavage incubated for 30 mins followed by resuspension in sodium acetate buffer at pH 5 measured after 2 hrs in presence of saccharolactone by LC-MS analysis; format: ADME; details: in vivo, pH 5, 0.5 µM
T1 sequence (P12265 whole entry): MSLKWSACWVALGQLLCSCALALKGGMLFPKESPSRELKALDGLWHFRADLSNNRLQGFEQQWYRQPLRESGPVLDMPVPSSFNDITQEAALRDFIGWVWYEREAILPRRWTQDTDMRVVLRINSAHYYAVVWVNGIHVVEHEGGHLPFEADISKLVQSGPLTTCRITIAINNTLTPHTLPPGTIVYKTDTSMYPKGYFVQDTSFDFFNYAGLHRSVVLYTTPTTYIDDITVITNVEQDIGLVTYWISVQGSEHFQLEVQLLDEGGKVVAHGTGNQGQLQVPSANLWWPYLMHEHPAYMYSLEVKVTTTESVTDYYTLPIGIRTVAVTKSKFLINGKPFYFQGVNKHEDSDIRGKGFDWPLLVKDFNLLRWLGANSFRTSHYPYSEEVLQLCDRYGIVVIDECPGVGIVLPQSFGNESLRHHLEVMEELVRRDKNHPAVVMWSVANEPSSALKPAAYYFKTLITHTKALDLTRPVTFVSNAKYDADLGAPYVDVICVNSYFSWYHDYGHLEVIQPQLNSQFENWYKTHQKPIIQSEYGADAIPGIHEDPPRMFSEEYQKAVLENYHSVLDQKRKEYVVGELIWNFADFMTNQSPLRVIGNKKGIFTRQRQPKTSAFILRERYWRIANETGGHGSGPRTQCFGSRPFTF

[2] = target: T2, Beta-glucuronidase (Homo sapiens, UniProt P08236); test: Prodrug conversion assessed as recombinant human C-terminal His6-tagged beta-glucuronidase mediated curcumin-glucuronide hydrolysis incubated for 24 hrs by LC-MS analysis; format: ADME; details: isolated protein
T2 sequence (P08236 whole entry): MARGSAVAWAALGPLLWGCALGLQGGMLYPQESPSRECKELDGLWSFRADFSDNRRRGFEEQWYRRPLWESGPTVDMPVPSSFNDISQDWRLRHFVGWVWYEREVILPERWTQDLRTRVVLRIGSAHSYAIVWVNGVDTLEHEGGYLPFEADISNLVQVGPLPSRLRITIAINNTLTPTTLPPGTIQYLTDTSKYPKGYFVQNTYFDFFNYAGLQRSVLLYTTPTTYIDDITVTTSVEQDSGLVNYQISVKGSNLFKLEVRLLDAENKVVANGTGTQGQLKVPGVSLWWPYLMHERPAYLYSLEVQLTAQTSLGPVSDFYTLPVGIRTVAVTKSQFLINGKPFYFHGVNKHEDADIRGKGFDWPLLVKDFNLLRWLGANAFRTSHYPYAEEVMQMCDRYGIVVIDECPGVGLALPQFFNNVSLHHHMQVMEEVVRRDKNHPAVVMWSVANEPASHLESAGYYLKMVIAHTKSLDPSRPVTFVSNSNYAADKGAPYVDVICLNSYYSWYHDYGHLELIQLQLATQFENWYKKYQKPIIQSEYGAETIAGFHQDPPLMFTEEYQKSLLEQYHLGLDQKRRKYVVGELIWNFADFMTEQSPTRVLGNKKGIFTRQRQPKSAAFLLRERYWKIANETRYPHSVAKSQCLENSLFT
In short: (§1)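 Recombinant human GUSB or α-klotho, 5 μg/mL (15 nM or 45 nM active enzyme), was incubated with curcumin-glucuronide (459 nM) for 24 h at 37°C at pH 5 in enzyme-optimized buffer. Reactions were stopped with HCl and extracted by HLB. Remaining glucuronide and formed aglycone were measured by LC/MS and expressed as % of enzyme-free control, n=3/group.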

[3] = target: T3, Klotho (Homo sapiens, UniProt Q9UEF7); test: Prodrug conversion assessed as recombinant human alpha-klotho mediated curcumin-glucuronide hydrolysis incubated for 24 hrs by LC-MS analysis; format: ADME; in short: as §1
T3 sequence (Q9UEF7 whole entry): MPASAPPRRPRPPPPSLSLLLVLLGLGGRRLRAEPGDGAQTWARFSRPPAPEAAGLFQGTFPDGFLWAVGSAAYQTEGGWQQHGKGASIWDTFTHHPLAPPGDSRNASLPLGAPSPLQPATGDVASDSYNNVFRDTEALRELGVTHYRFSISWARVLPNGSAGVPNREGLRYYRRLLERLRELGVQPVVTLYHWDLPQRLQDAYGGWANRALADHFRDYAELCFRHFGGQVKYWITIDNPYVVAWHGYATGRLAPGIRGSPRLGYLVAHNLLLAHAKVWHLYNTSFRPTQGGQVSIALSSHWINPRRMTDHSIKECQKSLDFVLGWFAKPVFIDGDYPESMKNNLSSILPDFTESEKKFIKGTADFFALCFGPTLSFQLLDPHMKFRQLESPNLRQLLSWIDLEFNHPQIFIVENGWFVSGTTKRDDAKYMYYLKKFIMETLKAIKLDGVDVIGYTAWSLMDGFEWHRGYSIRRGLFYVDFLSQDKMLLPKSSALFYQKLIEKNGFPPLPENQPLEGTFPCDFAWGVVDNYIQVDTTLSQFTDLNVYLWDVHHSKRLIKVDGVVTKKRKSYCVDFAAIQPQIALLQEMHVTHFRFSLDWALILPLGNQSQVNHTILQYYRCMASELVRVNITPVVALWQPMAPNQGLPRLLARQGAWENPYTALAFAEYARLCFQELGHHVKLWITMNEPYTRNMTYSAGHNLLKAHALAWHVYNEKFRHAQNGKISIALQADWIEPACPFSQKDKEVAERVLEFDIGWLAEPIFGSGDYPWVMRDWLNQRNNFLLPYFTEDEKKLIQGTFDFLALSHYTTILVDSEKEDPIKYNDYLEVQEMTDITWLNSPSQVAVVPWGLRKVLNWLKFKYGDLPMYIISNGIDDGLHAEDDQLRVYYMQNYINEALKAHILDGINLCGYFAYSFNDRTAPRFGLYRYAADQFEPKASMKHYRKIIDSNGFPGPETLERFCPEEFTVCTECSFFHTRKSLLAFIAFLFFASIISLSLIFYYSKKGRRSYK

[4] = system: RAW264.7; test: Inhibition of RANKL-induced osteoclastogenesis in murine RAW264.7 cells assessed as formation of TRAP positive multinucleated osteoclasts at 30 uM pretreated for 4 hrs followed by RANKL addition measured after 72 hrs; format: functional, cell-based; details: Mus musculus
In short: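 RAW 264.7 cells, used within 10 passages, were seeded at 5×10^3/well in DMEM with 10% FBS and allowed to adhere overnight at 37°C. Cells were pretreated 4 h with aglycone curcumin or curcumin-glucuronide, then given RANKL (50 ng/mL final) for 72 h. TRAP-positive multinucleated osteoclasts were counted, n=4/group.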

- Drug metabolism [1]: Metabolite_Detected
- Drug metabolism [2]: > 99%
- Drug metabolism [3]: 75%
Compound: COc1cc(/C=C/C(=O)CC(=O)/C=C/c2ccc(O[C@@H]3O[C@H](C(=O)O)[C@@H](O)[C@H](O)[C@H]3O)c(OC)c2)ccc1O
- inhibition [4]: inactive
